Common to all, as to assay type: functional
The test system of assay [1] is Nakaseomyces glabratus. The assay can be described thus: Antimicrobial activity against 5-fluorocytosine resistant Candida glabrata 66032-FC4 harboring Fcy1 A15D mutant assessed as lowest concentration inhibiting growth >=80% by broth microdilution method. Put shortly: (§1)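 Broth microdilution with 5FC or 5FU in RPMI 1640 buffered with 0.165 M MOPS, pH 7.0, plus 2% dextrose, replacing the YPD of the cited protocol. Drug stocks were in 50% DMSO, and final DMSO was ≤0.5%. Plates were incubated at 35°C and read at 630 nm. MIC was the lowest concentration giving ≥80% growth inhibition relative to the drug-free control.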
Background: Broth dilution looks for growth in wells or tubes with falling amounts of substance.

For assay [2], the system named is Nakaseomyces glabratus. Briefly: Antimicrobial activity against 5-fluorocytosine resistant Candida glabrata 66032-FC2 harboring Fur1 deltaG73-V81mutant assessed as lowest concentration inhibiting growth >=80% by broth microdilution method. A digest of the protocol: as §1
For assay [3], the system named is Nakaseomyces glabratus. Briefly: Antimicrobial activity against 5-fluorocytosine resistant Candida glabrata 66032-FC3 harboring Fur1 G71V mutant assessed as lowest concentration inhibiting growth >=80% by broth microdilution method. A digest of the protocol: as §1
Assay [4] concerns Nakaseomyces glabratus. The assay can be described thus: Antimicrobial activity against 5-fluorocytosine resistant Candida glabrata 66032 assessed as lowest concentration inhibiting growth >=80% by broth microdilution method. Put shortly:
as §1

Assay [5] relates to Nakaseomyces glabratus. Briefly: Antimicrobial activity against 5-fluorocytosine resistant Candida glabrata 66032-FC5 harboring Fcy1 A15D mutant assessed as lowest concentration inhibiting growth >=80% by broth microdilution method. A digest of the protocol: as §1
In assay [6] the test system is Nakaseomyces glabratus. Briefly: Antimicrobial activity against 5-fluorocytosine resistant Candida glabrata 66032-FC6 harboring Fcy1 G11D mutant assessed as lowest concentration inhibiting growth >=80% by broth microdilution method. A digest of the protocol:
as §1

Assay [7] has as its system Nakaseomyces glabratus. Briefly: Antimicrobial activity against 5-fluorocytosine resistant Candida glabrata 66032-FC1 harboring Fur1 183K mutant assessed as lowest concentration inhibiting growth >=80% by broth microdilution method. Put shortly: as §1
For assay [8], the system named is Nakaseomyces glabratus. Briefly: Antimicrobial activity against 5-fluorocytosine resistant and ura3 harboring Candida glabrata 66032u-FC6 harboring Fcy1 T92deltastop mutant assessed as lowest concentration inhibiting growth >=80% by broth microdilution method. Put shortly: as §1
Assay [9] concerns Nakaseomyces glabratus. The assay can be described thus: Antimicrobial activity against 5-fluorocytosine resistant and ura3 harboring Candida glabrata 66032u-FC1 harboring Fcy2L W291stop mutant assessed as lowest concentration inhibiting growth >=80% by broth microdilution method. A digest of the protocol:
as §1

The test system of assay [10] is Nakaseomyces glabratus. Briefly: Antimicrobial activity against 5-fluorocytosine resistant and ura3 harboring Candida glabrata 66032u-FC5 harboring Fcy2L E342stop mutant assessed as lowest concentration inhibiting growth >=80% by broth microdilution method. Put shortly: as §1
Assay [11] has as its system Nakaseomyces glabratus. Briefly: Antimicrobial activity against 5-fluorocytosine resistant and ura3 harboring Candida glabrata 66032u-FC10 harboring Fcy2L Q396stop mutant assessed as lowest concentration inhibiting growth >=80% by broth microdilution method. Put shortly: as §1
Assay [12] has as its system Nakaseomyces glabratus. The assay can be described thus: Antimicrobial activity against 5-fluorocytosine resistant and ura3 harboring Candida glabrata 66032u-FC3 harboring Fcy1 H59D mutant assessed as lowest concentration inhibiting growth >=80% by broth microdilution method. A digest of the protocol: as §1
In assay [13] the test system is Nakaseomyces glabratus. The assay can be described thus: Antimicrobial activity against 5-fluorocytosine resistant and ura3 harboring Candida glabrata 66032u assessed as lowest concentration inhibiting growth >=80% by broth microdilution method. Put shortly:
as §1

For assay [14], the system named is Nakaseomyces glabratus. The assay can be described thus: Antimicrobial activity against 5-fluorocytosine resistant and ura3 harboring Candida glabrata BG14 assessed as lowest concentration inhibiting growth >=80% by broth microdilution method. Put shortly: as §1
In assay [15] the test system is Nakaseomyces glabratus. The assay can be described thus: Antimicrobial activity against 5-fluorocytosine resistant and ura3 harboring Candida glabrata BG14-FC4 harboring Fcy1 E17stop mutant assessed as lowest concentration inhibiting growth >=80% by broth microdilution method. A digest of the protocol:
as §1

Assay [16] has as its system Nakaseomyces glabratus. The assay can be described thus: Antimicrobial activity against 5-fluorocytosine resistant and ura3 harboring Candida glabrata BG14-FC8 harboring Fcy2L E238-V277dup mutant assessed as lowest concentration inhibiting growth >=80% by broth microdilution method. Put shortly: as §1
The subject of assay [17] is Nakaseomyces glabratus. The assay can be described thus: Antimicrobial activity against 5-fluorocytosine resistant Candida glabrata isolate 20251.021 harboring Fcy1 T84L mutant assessed as lowest concentration inhibiting growth >=80% by broth microdilution method. A digest of the protocol:
as §1

Assay [18] has as its system Nakaseomyces glabratus. Briefly: Antimicrobial activity against 5-fluorocytosine resistant Candida glabrata isolate 20408.055 harboring Fur1 G210D mutant assessed as lowest concentration inhibiting growth >=80% by broth microdilution method. Put shortly: as §1
For assay [19], the system named is Nakaseomyces glabratus. Briefly: Antimicrobial activity against 5-fluorocytosine resistant Candida glabrata isolate TE34-78 harboring Fcr1 L136R mutant assessed as lowest concentration inhibiting growth >=80% by broth microdilution method. Put shortly:
as §1

Assay [20] relates to Nakaseomyces glabratus. Briefly: Antimicrobial activity against 5-fluorocytosine resistant Candida glabrata isolate TE34-75 harboring FcY2J 1384F mutant assessed as lowest concentration inhibiting growth >=80% by broth microdilution method. A digest of the protocol: as §1

Our source for the MIC values is ChEMBL document CHEMBL1687799, “Mutational analysis of flucytosine resistance in Candida glabrata” (2010).

≈ marks a conversion by molar mass, not a printed value. Where only a bound is given, the exact number is not on record here.

One may read the MIC as the smallest concentration in the dilution series that meets the test's criterion for growth inhibition.

Take `Nc1nc(=O)[nH]cc1F` [FLUCYTOSINE]: the MIC is no less than 32 µg/mL in the assay with Nakaseomyces glabratus [1]; no less than 32 µg/mL in the assay with Nakaseomyces glabratus [2]; no less than 32 µg/mL with Nakaseomyces glabratus [3]; 0.03 µg/mL (≈ 0.232 µM) with Nakaseomyces glabratus [4]; no less than 32 µg/mL with Nakaseomyces glabratus [5]; no less than 32 µg/mL in the assay with Nakaseomyces glabratus [6]. Moreover, the MIC was no less than 32 µg/mL in the assay on Nakaseomyces glabratus [7]; no less than 32 µg/mL with Nakaseomyces glabratus [8]; 1 µg/mL (≈ 7.75 µM) with Nakaseomyces glabratus [9]; 1 µg/mL (≈ 7.75 µM) in the assay with Nakaseomyces glabratus [10]; 1 µg/mL (≈ 7.75 µM) with Nakaseomyces glabratus [11]; no less than 32 µg/mL in the assay on Nakaseomyces glabratus [12]. Moreover, the MIC in the assay with Nakaseomyces glabratus [13] was 0.008 µg/mL (≈ 0.062 µM); in the assay on Nakaseomyces glabratus [14] it was 0.03 µg/mL (≈ 0.232 µM); with Nakaseomyces glabratus [15], no less than 32 µg/mL; in the assay with Nakaseomyces glabratus [16], 1 µg/mL (≈ 7.75 µM); in the assay on Nakaseomyces glabratus [17] it was no less than 32 µg/mL; with Nakaseomyces glabratus [18], no less than 32 µg/mL. Also, the figures for the minimum inhibitory concentration (MIC) in the assay on Nakaseomyces glabratus [19] and with Nakaseomyces glabratus [20] were no less than 32 µg/mL and 0.25 µg/mL (≈ 1.94 µM), respectively.
